Source: PMC3224553 (Bioorganic & medicinal chemistry letters, 2011)

Assays:
Caco-2 = Caco-2 permeability; assay type: in vitro ADME
Caco-2 permeability = assay type: in vitro ADME; details: human, Caco-2, Caco-2 Permeability Efflux Ratio
[1] = in vitro microsomal stability, human liver microsomes; assay type: in vitro ADME
[2] = in vitro microsomal stability, mouse liver microsomes; assay type: in vitro ADME
hPK M2 = hPK M2 (Homo sapiens, UniProt P14618); test: luminescent pyruvate kinase-luciferase coupled assay; assay type: biochemical; details: for AC50: hPK M2 AC50, average from three separate experiments
Sequence of hPK M2 (P14618 whole entry): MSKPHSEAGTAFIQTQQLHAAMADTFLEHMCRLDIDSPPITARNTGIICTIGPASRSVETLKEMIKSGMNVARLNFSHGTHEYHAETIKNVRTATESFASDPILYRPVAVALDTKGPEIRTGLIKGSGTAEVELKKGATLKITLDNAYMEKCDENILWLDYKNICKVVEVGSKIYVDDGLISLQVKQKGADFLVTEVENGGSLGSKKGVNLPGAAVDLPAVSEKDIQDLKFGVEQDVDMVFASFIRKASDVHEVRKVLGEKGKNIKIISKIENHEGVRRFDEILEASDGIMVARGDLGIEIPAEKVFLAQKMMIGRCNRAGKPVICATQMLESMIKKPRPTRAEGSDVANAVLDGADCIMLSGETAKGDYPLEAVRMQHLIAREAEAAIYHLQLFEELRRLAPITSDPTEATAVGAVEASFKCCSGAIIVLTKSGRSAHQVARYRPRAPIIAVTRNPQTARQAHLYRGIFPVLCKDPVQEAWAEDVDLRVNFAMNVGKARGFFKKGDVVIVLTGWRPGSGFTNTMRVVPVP
How it was run: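 Human PKM2 activity is read by luminescence in a pyruvate kinase–luciferase coupled format. AC50 values are the average of three separate experiments. Maximum response is the % activation at 57 μM of test compound, normalized as described in the supporting information.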

In the case of `Cc1ccc(NS(=O)(=O)c2ccc3c(c2)CCC(=O)N3)cc1C` [Compound 3], the “Caco-2 Permeability Papp (A–B)” value (Caco-2) is reported as 14.9 10^−6, cm/s, the “Caco-2 Permeability Papp (B–A)” value (Caco-2) is reported as 12.21 10^−6, cm/s and the efflux ratio (Caco-2 permeability) is reported as < 1. The half-life [1] was < 20 min and the half-life [2] was < 20 min.

For `Cc1ccc(NS(=O)(=O)c2cccc(C(=O)O)c2)cc1C` [Compound 5], the AC50 (hPK M2) was > 20 µM.

In the case of `Cc1ccc(NS(=O)(=O)c2ccc(F)cc2)cc1C` [Compound 6], the AC50 (hPK M2) is reported as > 20 µM.

`Cc1ccc(NS(=O)(=O)c2ccc3ccccc3c2)cc1C` [Compound 7] showed an AC50 (hPK M2) of 18.4 µM.

In the case of `Cc1ccc(NS(=O)(=O)c2cccc(Cl)c2)cc1C` [Compound 8], the AC50 (hPK M2) is reported as 18.3 µM.

With `COc1ccc(S(=O)(=O)Nc2ccc(C)c(C)c2)cc1` [Compound 9] the AC50 (hPK M2) was 17.3 µM.

With `Cc1ccc(NS(=O)(=O)c2ccc3c(c2)CCC(C)(C)O3)cc1C` [Compound 10] the AC50 (hPK M2) was 10 µM.

Work on `Cc1ccc(NS(=O)(=O)c2ccc3c(c2)NC(=O)CO3)cc1C` [Compound 11] yielded an AC50 (hPK M2) of 13.4 µM.

For `Cc1ccc(NS(=O)(=O)c2ccc3[nH]c(=O)[nH]c3c2)cc1C` [Compound 12], the AC50 (hPK M2) was > 20 µM.

Compound `CC(=O)Nc1cccc(S(=O)(=O)Nc2ccc(C)c(C)c2)c1` [Compound 13] has an AC50 (hPK M2) of 13.1 µM.

`CC(=O)N1CCCc2cc(S(=O)(=O)Nc3ccc(C)c(C)c3)ccc21` [Compound 14] showed an AC50 (hPK M2) of 9 µM.

`Cc1ccc(NS(=O)(=O)c2ccc3c(c2)CC(=O)N3)cc1C` [Compound 15] showed an AC50 (hPK M2) of 8.3 µM.

For `Cc1ccc(NS(=O)(=O)c2ccc3c(c2)CCCC(=O)N3)cc1C` [Compound 16], the AC50 (hPK M2) was 7.1 µM.

Compound `CC(=O)Nc1ccc(S(=O)(=O)Nc2ccc(C)c(C)c2)cc1` [Compound 17] has an AC50 (hPK M2) of 6.9 µM.

Work on `Cc1ccc(NS(=O)(=O)c2ccc3c(c2)oc(=O)n3C)cc1C` [Compound 18] yielded an AC50 (hPK M2) of 4.3 µM.

In the case of `Cc1ccc(NS(=O)(=O)c2ccc3c(c2)N(C)CCO3)cc1C` [Compound 19], the AC50 (hPK M2) is reported as 6 µM.

`Cc1ccc(NS(=O)(=O)c2ccc(N3CCCC3=O)cc2)cc1C` [Compound 20] showed an AC50 (hPK M2) of 0.94 µM.

`Cc1ccc(NS(=O)(=O)c2ccc3c(c2)CC(=O)N3C)cc1C` [Compound 21] gave an AC50 (hPK M2) of 2.3 µM.

In the case of `CC(=O)N1CCc2cc(S(=O)(=O)Nc3ccc(C)c(C)c3)ccc21` [Compound 22], the AC50 (hPK M2) is reported as 1.5 µM.

For `Cc1ccc(NS(=O)(=O)c2cc3c(cc2N(C)C)NC(=O)CC3)cc1C` [Compound 52], the “PKM2 activation, result in words” value (hPK M2) was “retained activity”, the half-life [1] was < 25 min and the half-life [2] was < 25 min.

For `CNc1cc2c(cc1S(=O)(=O)Nc1ccc(C)c(C)c1)CCC(=O)N2` [Compound 54], the “PKM2 activation, result in words” value (hPK M2) was “retained activity”, the half-life [1] was < 25 min and the half-life [2] was < 25 min.

With `Cc1ccc(NS(=O)(=O)c2cc3c(cc2N2CCC(N(C)C)C2)NC(=O)CC3)cc1C` (stereo not shown) [Compound 56] the “PKM2 activation, result in words” value (hPK M2) was “loss of activity”.

In the case of `Cc1ccc(NS(=O)(=O)c2cc3c(cc2N2CCCCC2)NC(=O)CC3)cc1C` [Compound 57], the “PKM2 activation, result in words” value (hPK M2) is reported as “loss of activity”.

With `Cc1ccc(NS(=O)(=O)c2cc3c(cc2N[C@@H](C)CO)NC(=O)CC3)cc1C` [Compound 63] the “fold more potent than its enantiomer” value (hPK M2; (S)- vs (R)-alaninol derivative) was 4 fold.

In the case of `Cc1ccc(NS(=O)(=O)c2cc3c(cc2F)NC(=O)CC3)cc1Cl` [Compound 64], the “Caco-2 Permeability Papp (A–B)” value (Caco-2) is reported as 6.22 10^−6, cm/s, the “Caco-2 Permeability Papp (B–A)” value (Caco-2) is reported as 6.24 10^−6, cm/s and the efflux ratio (Caco-2 permeability) is reported as ≤ 1.

With `O=C1CCc2cc(S(=O)(=O)Nc3ccc(F)c(Cl)c3)c(F)cc2N1` [Compound 66] the “Caco-2 Permeability Papp (A–B)” value (Caco-2) was 9.38 10^−6, cm/s, the “Caco-2 Permeability Papp (B–A)” value (Caco-2) was 7.91 10^−6, cm/s and the efflux ratio (Caco-2 permeability) was ≤ 1.

With `Cc1ccc(NS(=O)(=O)c2cc3c(cc2N[C@@H](C)CO)NC(=O)CC3)cc1Cl` [Compound 68] the “Caco-2 Permeability Papp (A–B)” value (Caco-2) was 1.13 10^−6, cm/s and the “Caco-2 Permeability Papp (B–A)” value (Caco-2) was 11.9 10^−6, cm/s.

In the case of `C[C@@H](CO)Nc1cc2c(cc1S(=O)(=O)Nc1ccc(F)c(Cl)c1)CCC(=O)N2` [Compound 69], the “Caco-2 Permeability Papp (A–B)” value (Caco-2) is reported as 1.61 10^−6, cm/s and the “Caco-2 Permeability Papp (B–A)” value (Caco-2) is reported as 17.52 10^−6, cm/s.

For `Cc1ccc(NS(=O)(=O)c2cc(Br)cc3c2NC(=O)CC3)cc1C` [Compound 74b], the “PKM2 activation, result in words” value (hPK M2) was “no activity”.

For `Cc1ccc(NS(=O)(=O)c2cc(Br)cc3c2NC(=O)CC3)cc1Cl` [Compound 75b], the “PKM2 activation, result in words” value (hPK M2) was “no activity”.

For `Cc1ccc(NS(=O)(=O)c2cc(N[C@@H](C)CO)cc3c2NC(=O)CC3)cc1C` [Compound 76b], the “PKM2 activation, result in words” value (hPK M2) was “inactive”.

With `Cc1ccc(NS(=O)(=O)c2cc(N[C@@H](C)CO)cc3c2NC(=O)CC3)cc1Cl` [Compound 77b] the “PKM2 activation, result in words” value (hPK M2) was “inactive”.
